Legend:
Staphylococcus aureus [1] = assay: Logarithmic survival of methicillin-resistant Staphylococcus aureus 110 at 2.5 uM after 10 mins and irradiated with white light at the fluence rate of 50 mW/cm2 for 30 mins relative to control; assay type: functional; conditions: light or radiation study
Method in brief: (§1)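 MRSA 110 grown aerobically at 37 °C on BHA. Stationary-phase cells were taken into BHI, washed twice in PBS and diluted to OD650 ~0.7 (10^8 to 10^9 cells/mL). Suspensions were held with photosensitizer for 10 min in the dark at room temperature, then given white light for 30 min. Cells were serially diluted, plated on BHA and counted after 16–20 h at 37 °C. Survival = cfu ÷ cfu of photosensitizer-free controls.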

Staphylococcus aureus [2] = assay: Logarithmic survival of methicillin-resistant Staphylococcus aureus 110 at 5 uM after 10 mins and irradiated with white light at the fluence rate of 50 mW/cm2 for 30 mins relative to control; assay type: functional; conditions: light or radiation study; method in brief: as §1
Escherichia coli [3] = assay: Logarithmic survival of Escherichia coli O4 at 0.01 uM after 10 mins and irradiated with white light at the fluence rate of 50 mW/cm2 for 30 mins relative to control; assay type: functional; conditions: O4, light or radiation study
Method in brief: (§2)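 Strains grown aerobically at 37 °C on brain heart agar; stationary-phase cells washed twice in PBS and adjusted to OD650 ca. 0.7 (10^8 to 10^9 cells/mL). Cells incubated with photosensitizer at various concentrations for 10 min in the dark at room temperature, then irradiated with white light at 50 mW/cm² for 30 min. Survivors counted as cfu on BHA after 16–20 h at 37 °C, expressed relative to no-photosensitizer controls. Dark controls were run without irradiation.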

Escherichia coli [4] = assay: Logarithmic survival of Escherichia coli O4 at 0.1 uM after 10 mins and irradiated with white light at the fluence rate of 50 mW/cm2 for 30 mins relative to control; assay type: functional; conditions: O4, light or radiation study; method in brief: as §2
Escherichia coli [5] = assay: Logarithmic survival of Escherichia coli O4 at 0.25 uM after 10 mins and irradiated with white light at the fluence rate of 50 mW/cm2 for 30 mins relative to control; assay type: functional; conditions: O4, light or radiation study; method in brief: as §2
Escherichia coli [6] = assay: Logarithmic survival of Escherichia coli O4 at 0.5 uM after 10 mins and irradiated with white light at the fluence rate of 50 mW/cm2 for 30 mins relative to control; assay type: functional; conditions: O4, light or radiation study; method in brief: as §2
Escherichia coli [7] = assay: Logarithmic survival of Escherichia coli O4 at 1 uM after 10 mins and irradiated with white light at the fluence rate of 50 mW/cm2 for 30 mins relative to control; assay type: functional; conditions: O4, light or radiation study; method in brief: as §2
Escherichia coli [8] = assay: Logarithmic survival of Escherichia coli O4 at 2.5 uM after 10 mins and irradiated with white light at the fluence rate of 50 mW/cm2 for 30 mins relative to control; assay type: functional; conditions: O4, light or radiation study; method in brief: as §2
Escherichia coli [9] = assay: Logarithmic survival of Escherichia coli O4 at 5 uM after 10 mins and irradiated with white light at the fluence rate of 50 mW/cm2 for 30 mins relative to control; assay type: functional; conditions: O4, light or radiation study; method in brief: as §2
Escherichia coli [10] = assay: Logarithmic survival of Escherichia coli O4 at 10 uM after 10 mins and irradiated with white light at the fluence rate of 50 mW/cm2 for 30 mins relative to control; assay type: functional; conditions: O4, light or radiation study; method in brief: as §2
Staphylococcus aureus [11] = assay: Logarithmic survival of Staphylococcus aureus ATCC 25923 at 0.1 uM after 10 mins and irradiated with white light at the fluence rate of 50 mW/cm2 for 2.5 mins relative to control; assay type: functional; conditions: ATCC 25923, light or radiation study
Method in brief: (§3)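 S. aureus ATCC 25923 or MRSA 110 (PBS-washed, 10^8 to 10^9 cells/mL) were incubated with 0.1 μM photosensitizer for 10 min in the dark at room temperature. They were then irradiated with white light at 50 mW/cm² for varying times up to 30 min. Survival was read as cfu on BHA and divided by cfu of controls without photosensitizer.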

Staphylococcus aureus [12] = assay: Logarithmic survival of Staphylococcus aureus ATCC 25923 at 0.1 uM after 10 mins and irradiated with white light at the fluence rate of 50 mW/cm2 for 15 mins relative to control; assay type: functional; conditions: ATCC 25923, light or radiation study; method in brief: as §3
Staphylococcus aureus [13] = assay: Logarithmic survival of methicillin-resistant Staphylococcus aureus 110 at 0.1 uM after 10 mins and irradiated with white light at the fluence rate of 50 mW/cm2 relative to control; assay type: functional; conditions: light or radiation study
Staphylococcus aureus [14] = assay: Logarithmic survival of methicillin-resistant Staphylococcus aureus 110 at 0.1 uM after 10 mins and irradiated with white light at the fluence rate of 50 mW/cm2 for 2.5 mins relative to control; assay type: functional; conditions: light or radiation study; method in brief: as §3
Staphylococcus aureus [15] = assay: Logarithmic survival of methicillin-resistant Staphylococcus aureus 110 at 0.1 uM after 10 mins and irradiated with white light at the fluence rate of 50 mW/cm2 for 20 mins relative to control; assay type: functional; conditions: light or radiation study; method in brief: as §3
Staphylococcus aureus [16] = assay: Drug uptake per mg of protein in methicillin-resistant Staphylococcus aureus 110 at 5 uM after 10 mins; assay type: ADME, organism-based; conditions: in vivo
Method in brief: (§4)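 Bacterial suspensions (10^8 to 10^9 cells/mL in PBS) were incubated with porphyrin for 10 min in the dark at room temperature, then centrifuged. The pellet was digested in 2% aqueous SDS. Porphyrin was quantified by spectrofluorimetry and cell protein by modified Lowry assay (BSA standard). Uptake is given as nmol per mg cell protein.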

Escherichia coli [17] = assay: Drug uptake per mg of protein in Escherichia coli O4 at 0.5 uM after 10 mins; assay type: ADME, organism-based; conditions: in vivo; method in brief: as §4
Escherichia coli [18] = assay: Drug uptake per mg of protein in Escherichia coli O4 at 1 uM after 10 mins; assay type: ADME, organism-based; conditions: in vivo; method in brief: as §4
Escherichia coli [19] = assay: Drug uptake per mg of protein in Escherichia coli O4 at 5 uM after 10 mins; assay type: ADME, organism-based; conditions: in vivo; method in brief: as §4
Staphylococcus aureus [20] = assay: Logarithmic survival of Staphylococcus aureus ATCC 25923 at 0.25 uM after 10 mins and irradiated with white light at the fluence rate of 50 mW/cm2 for 30 mins relative to control; assay type: functional; conditions: ATCC 25923, light or radiation study; method in brief: as §2
Staphylococcus aureus [21] = assay: Logarithmic survival of Staphylococcus aureus ATCC 25923 at 0.5 uM after 10 mins and irradiated with white light at the fluence rate of 50 mW/cm2 for 30 mins relative to control; assay type: functional; conditions: ATCC 25923, light or radiation study; method in brief: as §2
Staphylococcus aureus [22] = assay: Logarithmic survival of Staphylococcus aureus ATCC 25923 at 2.5 uM after 10 mins and irradiated with white light at the fluence rate of 50 mW/cm2 for 30 mins relative to control; assay type: functional; conditions: ATCC 25923, light or radiation study; method in brief: as §2
Staphylococcus aureus [23] = assay: Logarithmic survival of methicillin-resistant Staphylococcus aureus 110 at 0.01 uM after 10 mins and irradiated with white light at the fluence rate of 50 mW/cm2 for 30 mins relative to control; assay type: functional; conditions: light or radiation study; method in brief: as §2
Staphylococcus aureus [24] = assay: Logarithmic survival of methicillin-resistant Staphylococcus aureus 110 at 0.1 uM after 10 mins and irradiated with white light at the fluence rate of 50 mW/cm2 for 30 mins relative to control; assay type: functional; conditions: light or radiation study; method in brief: as §3
Staphylococcus aureus [25] = assay: Logarithmic survival of methicillin-resistant Staphylococcus aureus 110 at 0.25 uM after 10 mins and irradiated with white light at the fluence rate of 50 mW/cm2 for 30 mins relative to control; assay type: functional; conditions: light or radiation study; method in brief: as §1
[26] = Photostability after irradiation with white light at the fluence rate of 50 mW/cm2 for 1 min; assay type: ADME; conditions: read-out: Stability
Escherichia coli [27] = assay: Antibacterial activity against Escherichia coli O4 measured as 4 log decrease in survival; assay type: functional; method in brief: as §2
Staphylococcus aureus [28] = assay: Drug uptake per mg of protein in Staphylococcus aureus ATCC 25923 at 1 uM after 10 mins; assay type: ADME, organism-based; conditions: in vivo; method in brief: as §4
Staphylococcus aureus [29] = assay: Drug uptake per mg of protein in Staphylococcus aureus ATCC 25923 at 2.5 uM after 10 mins; assay type: ADME, organism-based; conditions: in vivo; method in brief: as §4
Staphylococcus aureus [30] = assay: Drug uptake per mg of protein in Staphylococcus aureus ATCC 25923 at 10 uM after 10 mins; assay type: ADME, organism-based; conditions: in vivo; method in brief: as §4
Staphylococcus aureus [31] = assay: Drug uptake per mg of protein in methicillin-resistant Staphylococcus aureus 110 at 0.5 uM after 10 mins; assay type: ADME, organism-based; conditions: in vivo; method in brief: as §4

Row | Compound | survival at 2.5 µM (Staphylococcus aureus [1]) | survival at 5 µM (Staphylococcus aureus [2]) | survival at 0.01 µM (Escherichia coli [3]) | survival at 0.1 µM (Escherichia coli [4]) | survival at 0.25 µM (Escherichia coli [5]) | survival at 0.5 µM (Escherichia coli [6]) | survival at 1 µM (Escherichia coli [7]) | survival at 2.5 µM (Escherichia coli [8]) | survival at 5 µM (Escherichia coli [9]) | survival at 10 µM (Escherichia coli [10]) | survival at 0.1 µM (Staphylococcus aureus [11]) | survival at 0.1 µM (Staphylococcus aureus [12]) | survival at 0.1 µM (Staphylococcus aureus [13]) | survival at 0.1 µM (Staphylococcus aureus [14]) | survival at 0.1 µM (Staphylococcus aureus [15]) | Drug uptake (Staphylococcus aureus [16]) [nmol/mg] | Drug uptake (Escherichia coli [17]) [nmol/mg] | Drug uptake (Escherichia coli [18]) [nmol/mg] | Drug uptake (Escherichia coli [19]) [nmol/mg] | survival at 0.25 µM (Staphylococcus aureus [20]) | further results
1 | C[n+]1ccc(-c2c3nc(c(-c4cc[n+](C)cc4)c4ccc([nH]4)c(-c4cc[n+](C)cc4)c4nc(c(-c5ccc(C(=O)O)cc5)c5ccc2[nH]5)C=C4)C=C3)cc1.[I-].[I-].[I-] | -2.13 | -2.29 | 2 | 1.57 | 1.64 | 1.52 | 0.68 | -0.46 | -2.57 | -4.36 | 0.49 | -1.17 | 1.95 | 1.84 | 1.79 | 11.8 | 1.29 | 2.47 | 4.35 | 1.56 | survival at 0.5 µM (Staphylococcus aureus [21]): -0.42; survival at 2.5 µM (Staphylococcus aureus [22]): -2%; log survival at 0.01 µM (Staphylococcus aureus [23]): 2 log10 %; survival at 0.1 µM (Staphylococcus aureus [24]): 1.69%; survival at 0.25 µM (Staphylococcus aureus [25]): 1.68%; remaining at 1 min [26]: 93%; Activity (Escherichia coli [27]): 5 µM; Drug uptake (Staphylococcus aureus [28]): 3.71 nmol/mg; Drug uptake (Staphylococcus aureus [29]): 7.77 nmol/mg; Drug uptake (Staphylococcus aureus [30]): 17 nmol/mg; Drug uptake (Staphylococcus aureus [31]): 2.08 nmol/mg
2 | O=C(O)c1ccc(-c2c3nc(c(-c4ccncc4)c4ccc([nH]4)c(-c4ccncc4)c4nc(c(-c5ccncc5)c5ccc2[nH]5)C=C4)C=C3)cc1 [PORPHIRIN] | -3.11 | -3.07 | 2 | 2 | 1.7 | 1.46 | 1.72 | 1.65 | 1.6 | -4.06 | 0.22 | -2.48 | 1.89 | 1.8 | -0.6 | 143 | 4.16 | 7.65 | 85.6 | -1.9 | survival at 0.5 µM (Staphylococcus aureus [21]): -2.39; survival at 2.5 µM (Staphylococcus aureus [22]): -3.3%; log survival at 0.01 µM (Staphylococcus aureus [23]): 2 log10 %; survival at 0.1 µM (Staphylococcus aureus [24]): 0.46%; survival at 0.25 µM (Staphylococcus aureus [25]): -1.39%; remaining at 1 min [26]: 99%; Activity (Escherichia coli [27]): 10 µM; Drug uptake (Staphylococcus aureus [28]): 7.7 nmol/mg; Drug uptake (Staphylococcus aureus [29]): 32.1 nmol/mg; Drug uptake (Staphylococcus aureus [30]): 187 nmol/mg; Drug uptake (Staphylococcus aureus [31]): 5.5 nmol/mg

Reference: ChEMBL document CHEMBL1149289, “Synthesis and antibacterial activity of new poly-S-lysine-porphyrin conjugates” (J Med Chem, 2004)
